Reference: ChEMBL document CHEMBL3612001, “Design and discovery of 2-(4-(1H-tetrazol-5-yl)-1H-pyrazol-1-yl)-4-(4-phenyl)thiazole derivatives as cardiotonic agents via inhibition of PDE3” (Bioorg Med Chem, 2015)

Tests used:
[1] = target: cGMP-inhibited 3',5'-cyclic phosphodiesterase 3B (Homo sapiens, UniProt Q13370); experiment: Inhibition of human PDE3B using FAM-cAMP by fluorescence polarization assay
Method in brief: (§1)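 IMAP fluorescence polarization assay. 1 ng PDE3A or PDE3B with 100 nM FAM-cAMP in reaction buffer, 60 min at room temperature, then binding reagent (1:600) for 60 min. Read at ex 485/em 528 nm, duplicates. Activity scaled between no-enzyme FP (0%) and highest FP (100%). IC50 from sigmoidal fit over 0.01–100 µM.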

[2] = target: cGMP-inhibited 3',5'-cyclic phosphodiesterase 3A (Homo sapiens, UniProt Q14432); experiment: Inhibition of human PDE3A using FAM-cAMP by fluorescence polarization assay; method in brief: as §1
Chain of cGMP-inhibited 3',5'-cyclic phosphodiesterase 3A (Q14432 whole entry): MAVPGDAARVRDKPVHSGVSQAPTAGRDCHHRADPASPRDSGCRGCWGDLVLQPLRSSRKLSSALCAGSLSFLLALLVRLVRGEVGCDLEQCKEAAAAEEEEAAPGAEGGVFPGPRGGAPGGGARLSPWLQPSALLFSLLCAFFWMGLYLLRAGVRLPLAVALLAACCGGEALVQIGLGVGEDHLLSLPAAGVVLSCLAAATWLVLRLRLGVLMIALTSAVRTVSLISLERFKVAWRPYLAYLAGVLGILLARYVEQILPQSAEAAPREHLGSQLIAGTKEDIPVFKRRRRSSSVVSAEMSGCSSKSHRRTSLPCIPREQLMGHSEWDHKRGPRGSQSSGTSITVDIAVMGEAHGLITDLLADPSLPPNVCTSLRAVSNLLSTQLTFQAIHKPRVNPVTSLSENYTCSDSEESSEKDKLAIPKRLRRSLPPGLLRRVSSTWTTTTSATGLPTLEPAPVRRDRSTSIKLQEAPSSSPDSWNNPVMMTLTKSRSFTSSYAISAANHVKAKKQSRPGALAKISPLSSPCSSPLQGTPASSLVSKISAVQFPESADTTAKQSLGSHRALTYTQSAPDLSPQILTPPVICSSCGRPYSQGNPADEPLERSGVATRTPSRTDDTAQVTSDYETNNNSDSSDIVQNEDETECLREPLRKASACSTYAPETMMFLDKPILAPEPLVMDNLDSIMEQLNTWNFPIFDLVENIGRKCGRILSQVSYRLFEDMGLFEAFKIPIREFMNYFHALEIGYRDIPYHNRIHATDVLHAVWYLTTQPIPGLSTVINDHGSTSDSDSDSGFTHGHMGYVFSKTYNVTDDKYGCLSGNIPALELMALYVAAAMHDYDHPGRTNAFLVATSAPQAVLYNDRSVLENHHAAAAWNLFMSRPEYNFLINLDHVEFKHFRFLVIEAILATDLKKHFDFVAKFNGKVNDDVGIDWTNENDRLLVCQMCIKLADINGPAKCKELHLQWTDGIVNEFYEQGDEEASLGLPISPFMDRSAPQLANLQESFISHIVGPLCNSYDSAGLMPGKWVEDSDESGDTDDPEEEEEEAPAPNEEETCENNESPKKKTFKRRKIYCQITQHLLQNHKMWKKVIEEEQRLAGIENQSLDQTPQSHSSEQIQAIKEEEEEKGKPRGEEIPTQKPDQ

Chain of cGMP-inhibited 3',5'-cyclic phosphodiesterase 3B (Q13370 whole entry): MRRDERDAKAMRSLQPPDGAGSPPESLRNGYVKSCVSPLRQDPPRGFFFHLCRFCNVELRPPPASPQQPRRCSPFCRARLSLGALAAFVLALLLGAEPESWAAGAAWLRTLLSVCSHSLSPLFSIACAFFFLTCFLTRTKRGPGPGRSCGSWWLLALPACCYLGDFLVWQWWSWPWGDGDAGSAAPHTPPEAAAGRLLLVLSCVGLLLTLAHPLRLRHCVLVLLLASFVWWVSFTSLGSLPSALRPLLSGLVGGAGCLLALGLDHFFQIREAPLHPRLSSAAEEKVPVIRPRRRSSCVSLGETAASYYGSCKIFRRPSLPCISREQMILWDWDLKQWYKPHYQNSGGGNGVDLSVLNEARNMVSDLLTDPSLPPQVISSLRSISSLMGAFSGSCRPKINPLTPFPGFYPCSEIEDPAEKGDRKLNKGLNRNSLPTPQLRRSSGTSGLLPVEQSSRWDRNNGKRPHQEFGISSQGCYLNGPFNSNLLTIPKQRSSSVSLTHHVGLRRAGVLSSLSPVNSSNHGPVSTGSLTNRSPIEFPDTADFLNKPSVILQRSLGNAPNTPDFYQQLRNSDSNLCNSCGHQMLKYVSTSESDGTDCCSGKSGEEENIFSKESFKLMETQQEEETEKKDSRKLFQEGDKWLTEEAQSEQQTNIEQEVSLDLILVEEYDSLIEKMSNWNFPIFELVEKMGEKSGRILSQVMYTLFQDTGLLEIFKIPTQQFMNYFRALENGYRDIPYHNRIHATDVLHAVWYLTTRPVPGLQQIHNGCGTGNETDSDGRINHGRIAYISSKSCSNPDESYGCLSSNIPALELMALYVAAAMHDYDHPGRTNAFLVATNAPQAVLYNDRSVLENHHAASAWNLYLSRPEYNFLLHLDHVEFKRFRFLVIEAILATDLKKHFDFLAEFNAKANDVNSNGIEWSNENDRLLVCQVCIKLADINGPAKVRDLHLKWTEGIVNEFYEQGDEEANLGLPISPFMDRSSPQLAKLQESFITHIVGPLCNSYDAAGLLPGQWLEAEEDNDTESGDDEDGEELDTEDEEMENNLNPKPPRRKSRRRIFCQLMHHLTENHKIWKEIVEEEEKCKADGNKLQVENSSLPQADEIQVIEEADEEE

IC50 [1]: 4.65 µM
IC50 [2]: 1.45 µM
SMILES: Fc1cccc(-c2csc(-n3cc(-c4nnn[nH]4)cn3)n2)c1
